Assays:
[1] = target: Sodium-dependent dopamine transporter (Homo sapiens, UniProt Q01959); assay: Displacement of [125I]-IPT from DAT transfected in pig LLC-PK1 cells by radioligand competition binding assay; format: cell-based
Brain [2] = assay: Drug uptake in Sprague-Dawley rat brain at 25 uCi, iv after 2 mins by gamma counter; format: ADME, organism-based; details: in vivo
Outline: (§1)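 Normal male Sprague-Dawley rats were given 25 µCi of the 18F-tracer via the femoral vein. Rats (n = 5 per time point) were sacrificed at 2, 60, 120 or 180 min post-injection. Brain regions were dissected and weighed, and radioactivity was gamma-counted. Values are %ID/g, calculated against diluted aliquots of the injected dose, as mean ± S.D.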

Brain [3] = assay: Drug uptake in Sprague-Dawley rat brain at 25 uCi, iv after 60 mins by gamma counter; format: ADME, organism-based; details: in vivo, 1 h; outline: as §1
Brain [4] = assay: Drug uptake in Sprague-Dawley rat brain at 25 uCi, iv after 120 mins by gamma counter; format: ADME, organism-based; details: in vivo, 2 h; outline: as §1
Brain [5] = assay: Drug uptake in Sprague-Dawley rat brain at 25 uCi, iv after 180 mins by gamma counter; format: ADME, organism-based; details: in vivo, 3 h; outline: as §1
Cerebellum [6] = assay: Drug uptake in Sprague-Dawley rat cerebellum at 25 uCi, iv after 2 mins by gamma counter; format: ADME, organism-based; details: in vivo; outline: as §1
Cerebellum [7] = assay: Drug uptake in Sprague-Dawley rat cerebellum at 25 uCi, iv after 60 mins by gamma counter; format: ADME, organism-based; details: in vivo, 1 h; outline: as §1
Cerebellum [8] = assay: Drug uptake in Sprague-Dawley rat cerebellum at 25 uCi, iv after 120 mins by gamma counter; format: ADME, organism-based; details: in vivo, 2 h; outline: as §1
Cerebellum [9] = assay: Drug uptake in Sprague-Dawley rat cerebellum at 25 uCi, iv after 180 mins by gamma counter; format: ADME, organism-based; details: in vivo, 3 h; outline: as §1
Striatum [10] = assay: Drug uptake in Sprague-Dawley rat striatum at 25 uCi, iv after 2 mins by gamma counter; format: ADME, organism-based; details: in vivo; outline: as §1
Striatum [11] = assay: Drug uptake in Sprague-Dawley rat striatum at 25 uCi, iv after 60 mins by gamma counter; format: ADME, organism-based; details: in vivo, 1 h; outline: as §1
Striatum [12] = assay: Drug uptake in Sprague-Dawley rat striatum at 25 uCi, iv after 120 mins by gamma counter; format: ADME, organism-based; details: in vivo, 2 h; outline: as §1
Striatum [13] = assay: Drug uptake in Sprague-Dawley rat striatum at 25 uCi, iv after 180 mins by gamma counter; format: ADME, organism-based; details: in vivo, 3 h; outline: as §1
Hippocampus [14] = assay: Drug uptake in Sprague-Dawley rat hippocampus at 25 uCi, iv after 2 mins by gamma counter; format: ADME, organism-based; details: in vivo; outline: as §1
Hippocampus [15] = assay: Drug uptake in Sprague-Dawley rat hippocampus at 25 uCi, iv after 60 mins by gamma counter; format: ADME, organism-based; details: in vivo, 1 h; outline: as §1
Hippocampus [16] = assay: Drug uptake in Sprague-Dawley rat hippocampus at 25 uCi, iv after 120 mins by gamma counter; format: ADME, organism-based; details: in vivo, 2 h; outline: as §1
Hippocampus [17] = assay: Drug uptake in Sprague-Dawley rat hippocampus at 25 uCi, iv after 180 mins by gamma counter; format: ADME, organism-based; details: in vivo, 3 h; outline: as §1
Cortex [18] = assay: Drug uptake in Sprague-Dawley rat cortex at 25 uCi, iv after 2 mins by gamma counter; format: ADME, organism-based; details: in vivo; outline: as §1
Cortex [19] = assay: Drug uptake in Sprague-Dawley rat cortex at 25 uCi, iv after 60 mins by gamma counter; format: ADME, organism-based; details: in vivo, 1 h; outline: as §1
Cortex [20] = assay: Drug uptake in Sprague-Dawley rat cortex at 25 uCi, iv after 120 mins by gamma counter; format: ADME, organism-based; details: in vivo, 2 h; outline: as §1
Cortex [21] = assay: Drug uptake in Sprague-Dawley rat cortex at 25 uCi, iv after 180 mins by gamma counter; format: ADME, organism-based; details: in vivo, 3 h; outline: as §1
Hypothalamus [22] = assay: Drug uptake in Sprague-Dawley rat hypothalamus at 25 uCi, iv after 2 mins by gamma counter; format: ADME, organism-based; details: in vivo; outline: as §1
Hypothalamus [23] = assay: Drug uptake in Sprague-Dawley rat hypothalamus at 25 uCi, iv after 60 mins by gamma counter; format: ADME, organism-based; details: in vivo, 1 h; outline: as §1
Hypothalamus [24] = assay: Drug uptake in Sprague-Dawley rat hypothalamus at 25 uCi, iv after 120 mins by gamma counter; format: ADME, organism-based; details: in vivo, 2 h; outline: as §1
Hypothalamus [25] = assay: Drug uptake in Sprague-Dawley rat hypothalamus at 25 uCi, iv after 180 mins by gamma counter; format: ADME, organism-based; details: in vivo, 3 h; outline: as §1
Nucleic Acid [26] = assay: Ratio of drug uptake in striatum to cerebellum in Sprague-Dawley rat at 25 uCi, iv after 2 mins; format: ADME, organism-based; details: in vivo
Outline: (§2)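 Region-to-cerebellum uptake ratios were calculated from %ID/g values (n = 5 rats per time point). These came from normal male Sprague-Dawley rats given 25 µCi of the 18F-tracer through the femoral vein and dissected at 2, 60, 120 or 180 min. Tissue was gamma-counted, and cerebellum served as the non-target background region.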

Nucleic Acid [27] = assay: Ratio of drug uptake in striatum to cerebellum in Sprague-Dawley rat at 25 uCi, iv after 60 mins; format: ADME, organism-based; details: in vivo, 1 h; outline: as §2
Nucleic Acid [28] = assay: Ratio of drug uptake in striatum to cerebellum in Sprague-Dawley rat at 25 uCi, iv after 120 mins; format: ADME, organism-based; details: in vivo, 2 h; outline: as §2
Nucleic Acid [29] = assay: Ratio of drug uptake in striatum to cerebellum in Sprague-Dawley rat at 25 uCi, iv after 180 mins; format: ADME, organism-based; details: in vivo, 3 h; outline: as §2
Nucleic Acid [30] = assay: Ratio of drug uptake in hippocampus to cerebellum in Sprague-Dawley rat at 25 uCi, iv after 2 mins; format: ADME, organism-based; details: in vivo; outline: as §2
Nucleic Acid [31] = assay: Ratio of drug uptake in hippocampus to cerebellum in Sprague-Dawley rat at 25 uCi, iv after 60 mins; format: ADME, organism-based; details: in vivo, 1 h; outline: as §2
Nucleic Acid [32] = assay: Ratio of drug uptake in hippocampus to cerebellum in Sprague-Dawley rat at 25 uCi, iv after 120 mins; format: ADME, organism-based; details: in vivo, 2 h; outline: as §2
Nucleic Acid [33] = assay: Ratio of drug uptake in hippocampus to cerebellum in Sprague-Dawley rat at 25 uCi, iv after 180 mins; format: ADME, organism-based; details: in vivo, 3 h; outline: as §2
Nucleic Acid [34] = assay: Ratio of drug uptake in cortex to cerebellum in Sprague-Dawley rat at 25 uCi, iv after 2 mins; format: ADME, organism-based; details: in vivo; outline: as §2
Nucleic Acid [35] = assay: Ratio of drug uptake in cortex to cerebellum in Sprague-Dawley rat at 25 uCi, iv after 60 mins; format: ADME, organism-based; details: in vivo, 1 h; outline: as §2
Nucleic Acid [36] = assay: Ratio of drug uptake in cortex to cerebellum in Sprague-Dawley rat at 25 uCi, iv after 120 mins; format: ADME, organism-based; details: in vivo, 2 h; outline: as §2
Nucleic Acid [37] = assay: Ratio of drug uptake in cortex to cerebellum in Sprague-Dawley rat at 25 uCi, iv after 180 mins; format: ADME, organism-based; details: in vivo, 3 h; outline: as §2
Nucleic Acid [38] = assay: Ratio of drug uptake in hypothalamus to cerebellum in Sprague-Dawley rat at 25 uCi, iv after 2 mins; format: ADME, organism-based; details: in vivo; outline: as §2
Nucleic Acid [39] = assay: Ratio of drug uptake in hypothalamus to cerebellum in Sprague-Dawley rat at 25 uCi, iv after 60 mins; format: ADME, organism-based; details: in vivo, 1 h; outline: as §2
Nucleic Acid [40] = assay: Ratio of drug uptake in hypothalamus to cerebellum in Sprague-Dawley rat at 25 uCi, iv after 120 mins; format: ADME, organism-based; details: in vivo, 2 h; outline: as §2
Nucleic Acid [41] = assay: Ratio of drug uptake in hypothalamus to cerebellum in Sprague-Dawley rat at 25 uCi, iv after 180 mins; format: ADME, organism-based; details: in vivo, 3 h; outline: as §2
Striatum [42] = assay: Drug uptake in Sprague-Dawley rat striatum at 2.5 mCi, iv after 60 mins post injection measured by autoradiographic technique; format: ADME, organism-based; details: in vivo, 1 h
Outline: (§3)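 For ex vivo autoradiography, normal Sprague-Dawley rats received 2.5 mCi of the 18F-tracer intravenously and were sacrificed at 60 min post-injection. Brains were removed immediately, frozen and sectioned. Dried sections were exposed to film overnight in an autoradiographic cassette to map regional radioactivity.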

[43] = Drug uptake in Sprague-Dawley rat caudate at 2.5 mCi, iv after 60 mins post injection measured by autoradiographic technique; format: ADME, organism-based, Caudate nucleus; details: in vivo, 1 h; outline: as §3
[44] = Drug uptake in Sprague-Dawley rat putamen at 2.5 mCi, iv after 60 mins post injection measured by autoradiographic technique; format: ADME, organism-based; details: in vivo, 1 h; outline: as §3
Cortex [45] = assay: Drug uptake in Sprague-Dawley rat cortex at 2.5 mCi, iv after 60 mins post injection measured by autoradiographic technique; format: ADME, organism-based; details: in vivo, 1 h; outline: as §3
[46] = Lipophilicity, log P of the compound; format: physicochemical; details: octanol/water
[47] = target: Sodium-dependent serotonin transporter (Homo sapiens, UniProt P31645); assay: Displacement of [125I]-IDAM from SERT transfected in pig LLC-PK1 cells by radioligand competition binding assay; format: cell-based
Chain of Sodium-dependent serotonin transporter (P31645 whole entry): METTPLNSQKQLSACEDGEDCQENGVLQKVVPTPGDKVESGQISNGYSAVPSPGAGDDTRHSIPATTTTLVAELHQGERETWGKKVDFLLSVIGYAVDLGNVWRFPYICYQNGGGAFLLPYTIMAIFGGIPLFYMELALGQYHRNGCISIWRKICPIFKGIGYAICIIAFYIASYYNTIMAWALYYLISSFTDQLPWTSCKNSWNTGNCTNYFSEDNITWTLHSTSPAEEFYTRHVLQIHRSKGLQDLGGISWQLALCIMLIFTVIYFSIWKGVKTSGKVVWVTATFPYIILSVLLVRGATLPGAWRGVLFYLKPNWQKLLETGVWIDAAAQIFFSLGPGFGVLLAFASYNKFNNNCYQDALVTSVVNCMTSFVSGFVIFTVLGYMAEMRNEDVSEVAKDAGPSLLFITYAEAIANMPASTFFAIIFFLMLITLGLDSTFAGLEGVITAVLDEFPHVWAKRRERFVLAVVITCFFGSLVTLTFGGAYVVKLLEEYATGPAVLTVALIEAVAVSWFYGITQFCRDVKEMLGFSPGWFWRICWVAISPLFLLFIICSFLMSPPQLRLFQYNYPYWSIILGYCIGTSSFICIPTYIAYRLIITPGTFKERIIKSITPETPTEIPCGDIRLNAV

[48] = target: Sodium-dependent noradrenaline transporter (Homo sapiens, UniProt P23975); assay: Displacement of [125I]-INXT from NET transfected in pig LLC-PK1 cells by radioligand competition binding assay; format: cell-based
Chain of Sodium-dependent noradrenaline transporter (P23975 whole entry): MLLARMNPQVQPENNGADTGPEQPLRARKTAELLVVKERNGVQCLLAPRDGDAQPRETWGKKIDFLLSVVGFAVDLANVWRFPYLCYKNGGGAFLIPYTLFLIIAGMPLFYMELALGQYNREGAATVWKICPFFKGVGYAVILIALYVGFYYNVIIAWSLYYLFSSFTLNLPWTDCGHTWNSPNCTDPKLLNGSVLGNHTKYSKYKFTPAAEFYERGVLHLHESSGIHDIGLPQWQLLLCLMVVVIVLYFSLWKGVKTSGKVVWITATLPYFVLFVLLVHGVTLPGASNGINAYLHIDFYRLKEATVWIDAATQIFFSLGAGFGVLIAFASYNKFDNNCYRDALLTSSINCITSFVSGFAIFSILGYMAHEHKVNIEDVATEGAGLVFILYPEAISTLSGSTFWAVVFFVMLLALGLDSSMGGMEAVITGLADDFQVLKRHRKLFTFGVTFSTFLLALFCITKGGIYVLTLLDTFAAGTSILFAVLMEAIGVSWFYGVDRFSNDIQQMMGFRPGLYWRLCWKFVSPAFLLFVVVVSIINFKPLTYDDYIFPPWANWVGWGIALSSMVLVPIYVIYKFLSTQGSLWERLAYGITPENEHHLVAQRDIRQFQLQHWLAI

[49] = Selectivity ratio of Ki for SERT to Ki for DAT
[50] = Selectivity ratio of Ki for NET to Ki for DAT

Chain of Sodium-dependent dopamine transporter (Q01959 whole entry): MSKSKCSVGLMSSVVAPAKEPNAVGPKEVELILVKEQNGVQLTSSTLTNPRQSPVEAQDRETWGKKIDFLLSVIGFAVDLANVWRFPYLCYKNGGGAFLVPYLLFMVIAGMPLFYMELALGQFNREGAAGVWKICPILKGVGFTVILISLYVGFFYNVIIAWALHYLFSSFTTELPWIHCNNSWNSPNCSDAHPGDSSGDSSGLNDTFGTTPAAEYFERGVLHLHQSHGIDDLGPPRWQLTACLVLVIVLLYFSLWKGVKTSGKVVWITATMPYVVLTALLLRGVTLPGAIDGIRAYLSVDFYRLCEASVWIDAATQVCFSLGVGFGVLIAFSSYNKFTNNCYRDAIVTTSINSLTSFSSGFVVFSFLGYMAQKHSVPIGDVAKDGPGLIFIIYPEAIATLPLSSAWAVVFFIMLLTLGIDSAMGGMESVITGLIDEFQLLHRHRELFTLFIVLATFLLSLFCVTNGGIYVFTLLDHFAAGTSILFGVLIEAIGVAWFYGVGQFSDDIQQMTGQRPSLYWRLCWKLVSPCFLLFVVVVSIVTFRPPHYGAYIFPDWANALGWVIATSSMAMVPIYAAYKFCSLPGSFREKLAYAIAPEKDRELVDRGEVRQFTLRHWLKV

## COC(=O)[C@@H]1C2CCC(C[C@@H]1c1ccc(Br)cc1)N2C (some centres undefined)
[1]
  Ki: 3.5 nM

## CN1C2CCC1[C@@H](CN(C(=O)OC(C)(C)C)c1cccc([18F])n1)[C@@H](c1ccc(Cl)cc1)C2 (some centres undefined)
Brain [2]
  Drug uptake: 0.4 % ID/g
Brain [3]
  Drug uptake: 0.26 % ID/g
Brain [4]
  Drug uptake: 0.07 % ID/g
Brain [5]
  Drug uptake: 0.04 % ID/g
Cerebellum [6]
  Drug uptake: 0.49 % ID/g
Cerebellum [7]
  Drug uptake: 0.23 % ID/g
Cerebellum [8]
  Drug uptake: 0.05 % ID/g
Cerebellum [9]
  Drug uptake: 0.03 % ID/g
Striatum [10]
  Drug uptake: 0.4 % ID/g
Striatum [11]
  Drug uptake: 0.47 % ID/g
Striatum [12]
  Drug uptake: 0.12 % ID/g
Striatum [13]
  Drug uptake: 0.09 % ID/g
Hippocampus [14]
  Drug uptake: 0.36 % ID/g
Hippocampus [15]
  Drug uptake: 0.28 % ID/g
Hippocampus [16]
  Drug uptake: 0.08 % ID/g
Hippocampus [17]
  Drug uptake: 0.05 % ID/g
Cortex [18]
  Drug uptake: 0.45 % ID/g
Cortex [19]
  Drug uptake: 0.28 % ID/g
Cortex [20]
  Drug uptake: 0.07 % ID/g
Cortex [21]
  Drug uptake: 0.03 % ID/g
Hypothalamus [22]
  Drug uptake: 0.4 % ID/g
Hypothalamus [23]
  Drug uptake: 0.29 % ID/g
Hypothalamus [24]
  Drug uptake: 0.06 % ID/g
Hypothalamus [25]
  Drug uptake: 0.04 % ID/g
Nucleic Acid [26]
  Ratio: 0.82
Nucleic Acid [27]
  Ratio: 2.02
Nucleic Acid [28]
  Ratio: 2.54
Nucleic Acid [29]
  Ratio: 3.14
Nucleic Acid [30]
  Ratio: 0.72
Nucleic Acid [31]
  Ratio: 1.21
Nucleic Acid [32]
  Ratio: 1.61
Nucleic Acid [33]
  Ratio: 1.81
Nucleic Acid [34]
  Ratio: 0.91
Nucleic Acid [35]
  Ratio: 1.21
Nucleic Acid [36]
  Ratio: 1.4
Nucleic Acid [37]
  Ratio: 0.96
Nucleic Acid [38]
  Ratio: 0.81
Nucleic Acid [39]
  Ratio: 1.24
Nucleic Acid [40]
  Ratio: 1.31
Nucleic Acid [41]
  Ratio: 1.51
Striatum [42]
  Drug uptake: Active
[43]
  Drug uptake: Active
[44]
  Drug uptake: Active
Cortex [45]
  Drug uptake: Active
[46]
  logP: 1.88

## CN1C2CCC1[C@@H](C(=O)Nc1cccc(F)n1)[C@@H](c1ccc(Cl)cc1)C2 (some centres undefined)
[1]
  Ki: 127 nM
[47]
  Ki: 29100 nM
[48]
  Ki: 16900 nM
[49]
  Ratio Ki: 229
[50]
  Ratio Ki: 133

## COC(=O)[C@@H]1C2CCC(C[C@@H]1c1ccc(Cl)cc1)N2C (some centres undefined)
[1]
  Ki: 5.1 nM

## COC(=O)[C@H]1[C@@H](c2ccc(F)cc2)C[C@H]2CC[C@H]1N2C
[47]
  Ki: 181 nM
[48]
  Ki: 635 nM

## CN1C2CCC1[C@@H](CNc1cccc(Br)n1)[C@@H](c1ccc(Cl)cc1)C2 (some centres undefined)
[1]
  Ki: 5.6 nM
[47]
  Ki: 7.4 nM
[48]
  Ki: 29.1 nM
[49]
  Ratio Ki: 1.3
[50]
  Ratio Ki: 5.2

From ChEMBL document CHEMBL1914398, “Synthesis and evaluation of novel N-fluoropyridyl derivatives of tropane as potential PET imaging agents for the dopamine transporter” (Bioorg Med Chem Lett, 2011)
